From ChEMBL document CHEMBL1629645 (Antimicrob Agents Chemother, 2009)
Converted amounts (≈) assume the structure as drawn. The source made the active and inactive calls. No cut-off for these calls is given here.

What was measured:
[1] = Cmax in cage fluid of Albino guiena pig at 75 mg/kg, ip after 3 hrs; assay type: ADME, organism-based, Cavia porcellus, Interstitial fluid; design: dose 75 mg/kg, route intraperitoneal; conditions: guinea pig
Procedure, shortened: (§1)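 Noninfected male albino guinea pigs (550–600 g) carrying subcutaneous Teflon cages, verified sterile, received one intraperitoneal dose. Cage fluid was aspirated at 1–24 h, two cages per animal, three animals per dose, centrifuged and stored at −20°C. Levels were read by agar diffusion bioassay (S. aureus ATCC 29213; standards in 31% guinea pig serum; limit 1.25 µg/ml). Per-animal parameters are given as mean ± SD; Cmin is the 12 h trough.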

[2] = Tmax in cage fluid of Albino guiena pig at 75 mg/kg, ip; assay type: ADME, organism-based, Cavia porcellus; design: dose 75 mg/kg, route intraperitoneal; conditions: guinea pig; procedure, shortened: as §1
Staphylococcus aureus [3] = assay: Antibacterial activity against methicillin-resistant Staphylococcus aureus ATCC 43300 infected in Albino guiena pig assessed as no. of culture-negative cage fluid samples at 75 mg/kg measured on day 4 postinfection; assay type: functional
Procedure, shortened: (§2)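 Same guinea pig cage infection and intraperitoneal 4-day, twice-daily regimen. Cage fluid cultured on day 4 and day 10. Result is the number of cage fluid samples without detectable MRSA growth over the total cages per group.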

[4] = Cmin in cage fluid of Albino guiena pig at 75 mg/kg, ip after 12 hrs; assay type: ADME, organism-based, Cavia porcellus; design: dose 75 mg/kg, route intraperitoneal; conditions: guinea pig, read-out: Cmin; procedure, shortened: as §1
[5] = AUC (0 to 24 hrs) in cage fluid of Albino guiena pig at 75 mg/kg, ip; assay type: ADME, organism-based, Cavia porcellus; design: time < 24 hr, dose 75 mg/kg, route intraperitoneal; conditions: guinea pig
[6] = Cmin in cage fluid of Albino guiena pig at 25 mg/kg, ip after 12 hrs; assay type: ADME, organism-based, Cavia porcellus; design: dose 25 mg/kg, route intraperitoneal; conditions: guinea pig, read-out: Cmin; procedure, shortened: as §1
Staphylococcus aureus [7] = assay: Antibacterial activity against methicillin-resistant Staphylococcus aureus ATCC 43300 infected in Albino guiena pig assessed as cure rate at 25 mg/kg measured on day 10 postinfection; assay type: functional, organism-based; design: dose 25 mg/kg
Procedure, shortened: (§3)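 Male albino guinea pigs, 550–600 g, with four subcutaneous perforated Teflon cages each. Cages infected with 2 × 10^4 CFU MRSA. Intraperitoneal treatment from 24 h post-infection, every 12 h for 4 days (8 doses), ≥3 animals per group. Explanted cages incubated in TSB at 37°C for 48 h, then plated. Cure is the share of cages without MRSA growth.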

Staphylococcus aureus [8] = assay: Antibacterial activity against methicillin-resistant Staphylococcus aureus ATCC 43300 infected in Albino guiena pig assessed as decrease in planktonic bacterial counts in cage fluid at 50 mg/kg measured on day 4 postinfection; assay type: functional
Procedure, shortened: (§4)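 Guinea pig subcutaneous cage model infected with 2 × 10^4 CFU MRSA. Intraperitoneal dosing every 12 h for 4 days, starting day 1. Cage-fluid CFU counted on day 1, day 4 (before last dose) and day 10. Δlog10 CFU/ml is day 4 or day 10 minus day 1. Quantification limit 1,000 CFU/ml; negatives set to 3 log10. Median and IQR.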

[9] = Cmax in cage fluid of Albino guiena pig at 25 mg/kg, ip after 3 hrs; assay type: ADME, organism-based, Cavia porcellus, Interstitial fluid; design: dose 25 mg/kg, route intraperitoneal; conditions: guinea pig; procedure, shortened: as §1
Staphylococcus aureus [10] = assay: Antibacterial activity against methicillin-resistant Staphylococcus aureus ATCC 43300 infected in Albino guiena pig assessed as cure rate at 75 mg/kg measured on day 4 postinfection; assay type: functional, organism-based; design: dose 75 mg/kg; procedure, shortened: as §3
Staphylococcus aureus [11] = assay: Antibacterial activity against methicillin-resistant Staphylococcus aureus ATCC 43300 infected in Albino guiena pig assessed as no. of culture-negative cage fluid samples at 25 mg/kg measured on day 10 postinfection; assay type: functional; procedure, shortened: as §2
[12] = Cmax in cage fluid of Albino guiena pig at 50 mg/kg, ip after 3 hrs; assay type: ADME, organism-based, Cavia porcellus, Interstitial fluid; design: dose 50 mg/kg, route intraperitoneal; conditions: guinea pig; procedure, shortened: as §1
[13] = AUC (0 to 24 hrs) in cage fluid of Albino guiena pig at 50 mg/kg, ip; assay type: ADME, organism-based, Cavia porcellus; design: time < 24 hr, dose 50 mg/kg, route intraperitoneal; conditions: guinea pig
Staphylococcus aureus [14] = assay: Antibacterial activity against methicillin-resistant Staphylococcus aureus ATCC 43300 infected in Albino guiena pig assessed as cure rate at 50 mg/kg measured on day 4 postinfection; assay type: functional, organism-based; design: dose 50 mg/kg; procedure, shortened: as §3
Staphylococcus aureus [15] = assay: Antibacterial activity against methicillin-resistant Staphylococcus aureus ATCC 43300 infected in Albino guiena pig assessed as inhibition of bacterial growth in cage fluid at 75 mg/kg measured on day 10 postinfection compared to the bacterial growth on day 1; assay type: functional, organism-based; design: dose 75 mg/kg; procedure, shortened: as §4
[16] = Half life in cage fluid of Albino guiena pig at 75 mg/kg, ip; conditions: guinea pig
Staphylococcus aureus [17] = assay: Antibacterial activity against 1 x10'6 to 5 x10^6 CFU/ml methicillin-resistant Staphylococcus aureus ATCC 43300 assessed as effect on bacterial count at MIC after 24 hrs by time kill study; assay type: functional, organism-based
Procedure, shortened: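 MRSA inoculum of 1 × 10^6 to 5 × 10^6 CFU/ml in 10 ml Mueller-Hinton broth. Drug at 1× and 4× MIC; drug-free growth control. Incubated at 37°C. Aliquots plated on Mueller-Hinton agar at 0, 6 and 24 h. Quantification limit 200 CFU/ml. Mean log10 CFU/ml reduction ± SD.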

[18] = Half life in cage fluid of Albino guiena pig at 25 mg/kg, ip; conditions: guinea pig
[19] = Half life in cage fluid of Albino guiena pig at 50 mg/kg, ip; conditions: guinea pig
Staphylococcus aureus [20] = assay: Antibacterial activity against methicillin-resistant Staphylococcus aureus ATCC 43300 during stationary growth phase by macrodilution method; assay type: functional
Staphylococcus aureus [21] = assay: Antibacterial activity against methicillin-resistant Staphylococcus aureus ATCC 43300 infected in Albino guiena pig assessed as decrease in planktonic bacterial counts in cage fluid at 50 mg/kg after measured on day 10 postinfection; assay type: functional; procedure, shortened: as §4
[22] = Tmax in cage fluid of Albino guiena pig at 50 mg/kg, ip; assay type: ADME, organism-based, Cavia porcellus; design: dose 50 mg/kg, route intraperitoneal; conditions: guinea pig; procedure, shortened: as §1
Staphylococcus aureus [23] = assay: Antibacterial activity against methicillin-resistant Staphylococcus aureus ATCC 43300 infected in Albino guiena pig assessed as no. of culture-negative cage fluid samples at 25 mg/kg measured on day 4 postinfection; assay type: functional; procedure, shortened: as §2
[24] = Cmin in cage fluid of Albino guiena pig at 50 mg/kg, ip after 12 hrs; assay type: ADME, organism-based, Cavia porcellus; design: dose 50 mg/kg, route intraperitoneal; conditions: guinea pig, read-out: Cmin; procedure, shortened: as §1
Staphylococcus aureus [25] = assay: Antibacterial activity against methicillin-resistant Staphylococcus aureus ATCC 43300 infected in Albino guiena pig assessed as decrease in planktonic bacterial counts in cage fluid at 25 mg/kg measured on day 4 postinfection; assay type: functional; procedure, shortened: as §4
Staphylococcus aureus [26] = assay: Antibacterial activity against methicillin-resistant Staphylococcus aureus ATCC 43300 by macrodilution method; assay type: functional
Procedure, shortened: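 Broth macrodilution MIC in Mueller-Hinton broth per CLSI. Inoculum 1 × 10^5 to 5 × 10^5 CFU/ml. Ten twofold drug dilutions, 18 h at 37°C without shaking. MIC is the lowest concentration with no visible growth. Triplicate.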

Staphylococcus aureus [27] = assay: Antibacterial activity against methicillin-resistant Staphylococcus aureus ATCC 43300 infected in Albino guiena pig assessed as no. of culture-negative cage fluid samples at 50 mg/kg measured on day 10 postinfection; assay type: functional; procedure, shortened: as §2
Staphylococcus aureus [28] = assay: Antibacterial activity against methicillin-resistant Staphylococcus aureus ATCC 43300 infected in Albino guiena pig assessed as decrease in planktonic bacterial counts in cage fluid at 75 mg/kg measured on day 4 postinfection; assay type: functional; procedure, shortened: as §4
Staphylococcus aureus [29] = assay: Antibacterial activity against methicillin-resistant Staphylococcus aureus ATCC 43300 during logarithmic growth phase by macrodilution method; assay type: functional
Staphylococcus aureus [30] = assay: Antibacterial activity against methicillin-resistant Staphylococcus aureus ATCC 43300 infected in Albino guiena pig assessed as decrease in planktonic bacterial counts in cage fluid at 75 mg/kg after measured on day 10 postinfection; assay type: functional; procedure, shortened: as §4
[31] = Tmax in cage fluid of Albino guiena pig at 25 mg/kg, ip; assay type: ADME, organism-based, Cavia porcellus; design: dose 25 mg/kg, route intraperitoneal; conditions: guinea pig; procedure, shortened: as §1
Staphylococcus aureus [32] = assay: Antibacterial activity against methicillin-resistant Staphylococcus aureus ATCC 43300 infected in Albino guiena pig assessed as no. of culture-negative cage fluid samples at 75 mg/kg measured on day 10 postinfection; assay type: functional; procedure, shortened: as §2
[33] = AUC (0 to 24 hrs) in cage fluid of Albino guiena pig at 25 mg/kg, ip; assay type: ADME, organism-based, Cavia porcellus; design: time < 24 hr, dose 25 mg/kg, route intraperitoneal; conditions: guinea pig
Staphylococcus aureus [34] = assay: Antibacterial activity against methicillin-resistant Staphylococcus aureus ATCC 43300 infected in Albino guiena pig assessed as no. of culture-negative cage fluid samples at 50 mg/kg measured on day 4 postinfection; assay type: functional; procedure, shortened: as §2

CC(=O)NC[C@H]1CN(c2ccc(N3CCOCC3)c(F)c2)C(=O)O1 [LINEZOLID] gave a Cmax [1] of 18100 ng/mL, a Tmax [2] of 2.8 h and an Activity (Staphylococcus aureus [3]) of 25%. The concentration at 12 h [4] was 2500 ng/mL, the AUC(0-t) at 24 h [5] was 126 µg·h/mL and the concentration at 12 h [6] was 3000 ng/mL. The Activity (Staphylococcus aureus [7]) was “inactive”, the log10CFU/ml (Staphylococcus aureus [8]) was 5.1 and the Cmax [9] was 6800 ng/mL. The Activity (Staphylococcus aureus [10]) was “inactive”, the Activity (Staphylococcus aureus [11]) was 0% and the Cmax [12] was 12700 ng/mL. For the same molecule, the AUC(0-t) at 24 h [13] was 119 µg·h/mL, the Activity (Staphylococcus aureus [14]) was “inactive” and the Activity (Staphylococcus aureus [15]) was “Active”. The half-life [16] was 2.6 h, the Activity (Staphylococcus aureus [17]) was “inactive” and the half-life [18] was 6.8 h. For the same molecule, the half-life [19] was 3.5 h, the MBC (Staphylococcus aureus [20]) was over 20 µg/mL and the log10CFU/ml (Staphylococcus aureus [21]) was 7.1. It also gave a Tmax [22] of 3.3 h, an Activity (Staphylococcus aureus [23]) of 8% and a concentration at 12 h [24] of 3700 ng/mL. It also gave a log10CFU/ml (Staphylococcus aureus [25]) of 4.5, an MIC (Staphylococcus aureus [26]) of 2.5 µg/mL (≈ 7.41 µM) and an Activity (Staphylococcus aureus [27]) of 0%. The log10CFU/ml (Staphylococcus aureus [28]) was 4.6, the MBC (Staphylococcus aureus [29]) was over 20 µg/mL and the log10CFU/ml (Staphylococcus aureus [30]) was 4.5. For the same molecule, the Tmax [31] was 3 h, the Activity (Staphylococcus aureus [32]) was 17% and the AUC(0-t) at 24 h [33] was 87.8 µg·h/mL. It also gave an Activity (Staphylococcus aureus [34]) of 17%.
